Reference: PubChem BioAssay
The source made the active and inactive calls.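 The calls were made as follows, unless noted: active = mean duplicate activation above the buffer control mean plus 5 SD of those controls; inactive = the rest.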

What follows are compounds tested against Potassium voltage-gated channel subfamily KQT member 1 (Homo sapiens) (UniProt P51787) (assay: KCNQ1 channel current potentiators, confirmation, orthogonal assay for KCNQ1 potentiator project, IonWorks patch clamp, KCNQ1-CHO cells (AID 493184;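 active = current rise at least 3 SD above the untreated control mean in each of two repeat wells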)). Details: automated patch clamp current, at 10 µM.
Chain of Potassium voltage-gated channel subfamily KQT member 1 (Homo sapiens) (P51787 whole entry, looked up): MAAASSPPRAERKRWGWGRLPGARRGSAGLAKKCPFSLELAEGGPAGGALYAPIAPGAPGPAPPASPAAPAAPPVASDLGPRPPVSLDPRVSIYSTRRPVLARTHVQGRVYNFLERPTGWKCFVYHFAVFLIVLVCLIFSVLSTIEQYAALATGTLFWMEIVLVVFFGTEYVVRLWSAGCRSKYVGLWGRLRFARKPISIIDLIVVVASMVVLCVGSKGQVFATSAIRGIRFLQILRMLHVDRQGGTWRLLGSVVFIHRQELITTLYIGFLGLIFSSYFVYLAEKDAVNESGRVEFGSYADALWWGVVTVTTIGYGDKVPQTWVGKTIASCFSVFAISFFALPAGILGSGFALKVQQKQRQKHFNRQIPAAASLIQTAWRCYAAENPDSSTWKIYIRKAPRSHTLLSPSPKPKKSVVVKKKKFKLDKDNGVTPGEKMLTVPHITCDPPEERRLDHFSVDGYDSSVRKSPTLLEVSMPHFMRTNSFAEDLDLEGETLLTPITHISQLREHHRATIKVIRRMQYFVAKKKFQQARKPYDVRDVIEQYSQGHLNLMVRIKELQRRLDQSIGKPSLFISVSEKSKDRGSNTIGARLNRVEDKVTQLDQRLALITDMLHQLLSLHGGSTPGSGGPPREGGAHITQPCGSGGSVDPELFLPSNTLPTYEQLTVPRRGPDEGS
Summary of the method: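 Probe or stimulus: depolarizing pulse to +40 mV from -90 mV; Material: CHO cells carrying KCNQ1; Compound: one dose, 10 µM final; Signal: automated voltage clamp, amphotericin B perforated patch; Read-out basis: percent current increase versus pre-compound level; Buffer or medium: pH 7.4 external bath; Replication: duplicates.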

outcome, inactive:
O=C(NC(=S)Nc1ccccc1N1CCCC1)c1ccco1
CC(C)OC(=O)c1c(NS(=O)(=O)c2ccccc2)sc2c1CCCC2
Fc1ccc(-c2csc(NC(=S)Nc3ccccc3)n2)cc1
O=C(N/N=C/c1ccc2cccc(OCc3ccccc3)c2n1)c1ccc(Br)cc1

The compounds below were run against Potassium voltage-gated channel subfamily E member 1 (Homo sapiens) + Potassium voltage-gated channel subfamily KQT member 1 (Homo sapiens) (UniProt P15382+P51787) (assay: KCNQ1/KCNE1 complex potentiators, confirmation, selectivity assay for KCNQ1 potentiator project, thallium flux, CHO-K1 KCNQ1/E1 cells (AID 493186)). Details: FluxOR thallium flux, at 10 µM.
Chain of Potassium voltage-gated channel subfamily E member 1 (Homo sapiens) + Potassium voltage-gated channel subfamily KQT member 1 (Homo sapiens) (P51787 whole entry, looked up): as the sequence (P51787 whole entry, looked up) above
Summary of the method: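 system = KCNQ1/E1-expressing stable CHO-K1 cell line | doses = single compound concentration per well | times = dye 90 min, compound 20 min, room temperature | measured by = FluxOR Tl+ flux fluorescence, kinetic read | evaluation = fluorescence rise relative to baseline, as percent of R-L3 response above buffer | controls = buffer and R-L3 | replicates = duplicate wells per compound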

outcome, inactive:
Cc1onc(-c2ccccc2)c1C(=O)NC(=S)NNC(=O)c1ccccc1O
CCOC(=O)CNC(=O)N1CCc2ccc(NC(=O)c3ccccc3Cl)cc2C1
Cc1cccc(/N=C/c2sc3ccccc3c2O)n1
N#CC(c1ccccc1)c1ccc2c(C(F)(F)F)cc(C(F)(F)F)nc2n1 (stereo not given)
CCc1ccc2oc(C(=O)NC3CCS(=O)(=O)C3)cc(=O)c2c1 (stereo not given)
Cc1ccccc1C(OCCN(C)C)C1CCCCC1 (stereo not given)
CCOC(=O)CSC(=S)NC(=O)c1ccc(OC)cc1
O=C(Nc1nnc(-c2ccco2)o1)c1ccc(Cl)cc1
Cc1nc(=S)c2c([nH]1)-c1ccccc1CC21CCCCC1
CCOC(=O)c1ccc(N2C(=O)C3ON(c4ccccc4)C(c4ccco4)C3C2=O)cc1 (stereo not given)
COC(=O)c1sc(NC(=S)NC(=O)c2cccc(C)c2)nc1C
CCOC(=O)c1oc2ccc(S(=O)(=O)n3nc(-c4ccc(OC)cc4)cc3N)cc2c1C
O=C(N/N=C/c1ccc([N+](=O)[O-])o1)c1sc2ccccc2c1Cl
CC(=O)/C(=N/Nc1ccc([N+](=O)[O-])cc1)N1CCCc2ccccc21
S=C(NCCc1ccccc1)N/N=C/C1CCCCC1
COC(=O)N/N=C/c1cc(C)n(-c2ccc(F)cc2)c1C
COCCCN1C(=O)C(=O)/C(=C(/O)c2ccc(C)cc2)C1c1ccccc1 (stereo not given)
COc1ccc(NC(=S)NCCC(c2ccccc2)c2ccccc2)c(OC)c1
Cc1ccsc1/C=N\NC(=O)c1n[nH]c2c1CCC2
Cc1cc(/C=N/n2cnnc2)c(C)n1-c1ccc(Cl)cc1Cl
O=C(N/N=C/c1ccc2cccc(OCc3ccccc3)c2n1)c1ccc(Br)cc1
